Measurements reported in ChEMBL document CHEMBL4270510, “Indolyl-isoxazolidines attenuate LPS-stimulated pro-inflammatory cytokines and increase survival in a mouse model of sepsis: Identification of potent lead” (Eur J Med Chem, 2018).
pIC50: −log10 of the molar value. Active and inactive are the calls of the source. The calls are words filed in the database; no cut-off is given here.

What was measured:
THP-1 [1] = assay: Inhibition of LPS-induced TNFalpha production in PMA-treated human THP1 cells at 5 uM after 24 hrs by ELISA relative to total protein level (reference value: 6.04 +/- 0.54); format: cell-based; conditions: thp-1, 24 h
THP-1 [2] = assay: Antiinflammatory activity against PMA-treated human THP1 cells assessed as inhibition of LPS-induced IL-6 production at 5 uM after 24 hrs by ELISA relative to total protein level (reference value: 6.06 +/- 0.55); format: functional
THP-1 [3] = assay: Antiinflammatory activity against PMA-treated human THP1 cells assessed as inhibition of LPS-induced IL-6 production at 5 uM after 24 hrs by ELISA relative to control; format: functional
THP-1 [4] = assay: Cytotoxicity against human THP1 cells assessed as decrease in cell growth after 48 hrs by MTT assay; format: cell-based; conditions: THP-1, 48 h
Procedure, shortened: (§1)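 THP-1 cells in 96-well plates treated with a range of compound concentrations for 24 or 48 h. MTT (2.5 mg/mL) added for 4 h at 37 °C, formazan dissolved in DMSO, absorbance read at 540 nm. Growth taken as treated versus untreated absorbance.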

THP-1 [5] = assay: Cytotoxicity against human THP1 cells assessed as decrease in cell growth after 24 hrs by MTT assay; format: cell-based; conditions: THP-1, 24 h; procedure, shortened: as §1
Mus musculus [6] = assay: Antiinflammatory activity against Swiss albino mouse assessed as inhibition of LPS-induced IL-6 production in serum at 20 mg/kg, ip by ELISA relative to control; format: functional
Procedure, shortened: (§2)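 Swiss albino mice given compound at 5, 10 or 20 mg/kg, then challenged with LPS 1 mg/kg; vehicle and LPS-alone groups included. Cardiac-puncture blood taken with heparin and spun to plasma, stored -20°C. TNF-α and IL-6 measured by ELISA in pg/mL. Dose-response done in triplicate, fitted by quadratic/cubic regression to derive IC50 in mg/kg.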

Mus musculus [7] = assay: Antiinflammatory activity against Swiss albino mouse assessed as inhibition of LPS-induced IL-6 production in serum administered ip by ELISA; format: functional, organism-based; procedure, shortened: as §2
Mus musculus [8] = assay: Antiinflammatory activity against Swiss albino mouse assessed as inhibition of LPS-induced TNFalpha production in serum at 10 mg/kg, ip by ELISA relative to control; format: functional; procedure, shortened: as §2
Mus musculus [9] = assay: Antiinflammatory activity against Swiss albino mouse assessed as inhibition of LPS-induced IL-6 production in serum at 10 mg/kg, ip by ELISA relative to control; format: functional; procedure, shortened: as §2
Mus musculus [10] = assay: Antiinflammatory activity against Swiss albino mouse assessed as inhibition of LPS-induced TNFalpha production in serum at 20 mg/kg, ip by ELISA relative to control; format: functional; procedure, shortened: as §2
Mus musculus [11] = assay: Antiinflammatory activity against Swiss albino mouse assessed as inhibition of LPS-induced TNFalpha production in serum administered ip by ELISA; format: functional, organism-based; procedure, shortened: as §2
Mus musculus [12] = assay: Antiinflammatory activity in carrageenan-induced Swiss albino mouse assessed as inhibition of paw edema at 12.5 mg/kg, ip administered 0.5 hrs prior to carrageenan challenge measured at 6 hrs post challenge; format: functional
Procedure, shortened: (§3)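 Mice given vehicle (0.1% CMC), indomethacin 10 mg/kg p.o., or test compound 30 min before injection of 50 μL 1% w/v carrageenan into right hind paw. Paw edema measured by vernier caliper at 5, 15, 30 min and 1, 2, 3, 4, 6 h. Mean ± SEM.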

Mus musculus [13] = assay: Antiinflammatory activity in carrageenan-induced Swiss albino mouse assessed as inhibition of paw edema at 12.5 mg/kg, ip administered 0.5 hrs prior to carrageenan challenge measured at 1 to 6 hrs post challenge; format: functional, organism-based; procedure, shortened: as §3
Homo sapiens = organism: Homo sapiens; assay: Inhibition of NF-KappaB pathway in human THP1 cell lysates assessed as decrease in LPS-induced iNOS expression level after 24 hrs by Western blot analysis
Procedure, shortened: (§4)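 PMA-differentiated THP-1 cells co-treated with LPS and a range of compound concentrations for 24 h, lysed in RIPA buffer. COX-2 and iNOS expression assessed by western blot, with β-actin as internal control.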

Mus musculus [14] = assay: (§5) Antinociceptive activity in Swiss albino mouse assessed as inhibition of acetic acid-induced writhing by measuring reduction in number of abnormal muscle constrictions at 12.5 mg/kg, ip treated 30 mins prior to test followed by acetic acid challenge measured for 30 mins post acetic acid challenge relative to control; format: functional
Procedure, shortened: (§6)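 Mice dosed i.p. with vehicle (0.1% carboxymethyl cellulose), test compound 12.5 mg/kg or indomethacin 10 mg/kg, 30 min before acetic acid (0.6% v/v, 10 ml/kg, i.p.). Writhes counted per mouse over 30 min after acetic acid. Mean ± SEM; ANOVA with Tukey test.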

THP-1 [15] = assay: Antiinflammatory activity against human THP1 cells assessed as inhibition of LPS-induced COX-2 expression level after 24 hrs by Western blot analysis; format: functional, cell-based; procedure, shortened: as §4
Mus musculus [16] = assay: Acute toxicity in Swiss albino mouse assessed as effect on kidney at 2000 mg/kg, ip administered continuously for first 4 hrs and periodically for 24 hrs measured after 14 days by hematoxylin and eosin staining based assay; format: organism-based; conditions: in vivo
Procedure, shortened: (§7)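 OECD acute toxicity design, Swiss albino mice fasted 4 h, 3 per group, vehicle vs 2000 mg kg⁻¹; after 14 days one animal each from control and top-dose groups sacrificed; heart, liver and kidney sections H and E stained and compared with control.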

Mus musculus [17] = assay: Antiseptic activity in Swiss albino mouse model of LPS-induced sepsis assessed as increase in mouse survival rate at 12.5 mg/kg, iv measured for 10 days at 1 day interval
Mus musculus [18] = assay: Acute toxicity in Swiss albino mouse assessed as effect on liver at 2000 mg/kg, ip administered continuously for first 4 hrs and periodically for 24 hrs measured after 14 days by hematoxylin and eosin staining based assay; format: organism-based; conditions: in vivo, 336 h; procedure, shortened: as §7
Mus musculus [19] = assay: Acute toxicity in Swiss albino mouse assessed as effect on myocardium at 2000 mg/kg, ip administered continuously for first 4 hrs and periodically for 24 hrs measured after 14 days by hematoxylin and eosin staining based assay; format: organism-based; conditions: in vivo; procedure, shortened: as §7
Mus musculus [20] = assay: Analgesic activity in Swiss albino mouse assessed as inhibition of acetic acid induced writhing at 12.5 mg/kg, ip pretreated with misoprostol for 30 mins followed by acetic acid challenge and measured after 30 mins; format: functional, organism-based
Mus musculus [21] = assay: Acute toxicity in Swiss albino mouse assessed as effect on gross behavioral abnormality at 50 to 2000 mg/kg, ip administered continuously for first 4 hrs and periodically for 24 hrs measured after 14 days; format: organism-based; conditions: in vivo
Procedure, shortened: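 Swiss albino mice, 3 per group: vehicle control, or 50, 300 or 2000 mg kg⁻¹ given after 4 h fasting under OECD acute toxicity guideline; watched continuously for first 4 h then periodically to 24 h for gross behavioural abnormality.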

Mus musculus [22] = assay: Analgesic activity in Swiss albino mouse assessed as inhibition of acetic acid induced writhing at 12.5 mg/kg, ip pretreated with opioid receptor antagonist naloxone for 30 mins followed by acetic acid challenge and measured after 30 mins; format: functional, organism-based
Mus musculus [23] = assay: as §5, with “10” for “12.5”; format: functional; procedure, shortened: as §6
Mus musculus [24] = assay: Antiinflammatory activity in carrageenan-induced Swiss albino mouse assessed as inhibition of paw edema at 10 mg/kg, po administered 0.5 hrs prior to carrageenan challenge measured 6 hrs post challenge; format: functional; procedure, shortened: as §3

SMILES	fold change (FC) (THP-1 [1])	fold change (FC) (THP-1 [2])	fold change (FC) (THP-1 [3])	further results
CCN1C(=O)[C@H]2[C@H](ON(c3ccccc3)[C@@H]2c2c[nH]c3ccccc23)C1=O (racemic)	2.42	3.09	–	–
CCCCOC(=O)[C@H]1CON(c2ccccc2)[C@H]1c1c[nH]c2ccccc12 (racemic)	2.59	3.03	–	–
C[C@@]1(c2ccccc2)C[C@H](c2c[nH]c3ccccc23)N(c2ccccc2)O1 (racemic)	2.74	1.13	4 - 5	pIC50 (THP-1 [4]): 4.13; pIC50 (THP-1 [5]): < 4.00
O=C1[C@H]2[C@H](ON(c3ccccc3)[C@@H]2c2c[nH]c3ccccc23)C(=O)N1c1ccccc1 (racemic)	2.21	1.43	4 - 5	inhibition in vivo at 20 mg/kg (Mus musculus [6]): 65.5%; IC50 (Mus musculus [7]): 7.4 mg/kg; inhibition in vivo at 10 mg/kg (Mus musculus [8]): 52.9%; inhibition in vivo at 10 mg/kg (Mus musculus [9]): 60.5%; inhibition in vivo at 20 mg/kg (Mus musculus [10]): 62.1%; pIC50 (THP-1 [4]): 4.11; IC50 (Mus musculus [11]): 8.7 mg/kg; pIC50 (THP-1 [5]): < 4.00
O=C1NC(=O)[C@H]2ON(c3ccccc3)[C@H](c3c[nH]c4ccccc34)[C@@H]12 (racemic)	4.28	1.65	4 - 5	–
O=C1[C@H]2[C@H](ON(c3ccccc3)[C@@H]2c2c[nH]c3ccccc23)C(=O)N1Cc1ccccc1 (racemic)	2.37	1.34	4 - 5	inhibition in vivo at 12.5 mg/kg (Mus musculus [12]): 36.9%; inhibition (Mus musculus [13]): Active; inhibition in vivo at 20 mg/kg (Mus musculus [6]): 89.9%; inhibition (Homo sapiens): Dose-dependent effect; inhibition in vivo at 12.5 mg/kg (Mus musculus [14]): 80.7%; inhibition (THP-1 [15]): Dose-dependent effect; IC50 (Mus musculus [7]): 3.5 mg/kg; Activity (Mus musculus [16]): Non-Toxic; inhibition in vivo at 10 mg/kg (Mus musculus [8]): 53.8%; Activity (Mus musculus [17]): Active; Activity (Mus musculus [18]): Non-Toxic; Activity (Mus musculus [19]): Non-Toxic; inhibition in vivo at 10 mg/kg (Mus musculus [9]): 73.7%; inhibition in vivo at 20 mg/kg (Mus musculus [10]): 86.1%; inhibition (Mus musculus [20]): inactive; pIC50 (THP-1 [4]): 4.06; IC50 (Mus musculus [11]): 9.4 mg/kg; Activity (Mus musculus [21]): Non-Toxic; inhibition (Mus musculus [22]): Active; pIC50 (THP-1 [5]): < 4.00
COc1ccc2c(c1)c(CC(=O)O)c(C)n2C(=O)c1ccc(Cl)cc1 [INDOMETHACIN]	–	–	–	inhibition in vivo at 10 mg/kg (Mus musculus [23]): 58.1%; inhibition in vivo at 10 mg/kg (Mus musculus [24]): 34.5%

Continued, in another order:

fold change (FC) (THP-1 [1])	SMILES	fold change (FC) (THP-1 [2])	fold change (FC) (THP-1 [3])	further results
4.37	CCOC(=O)[C@H]1CON(c2ccccc2)[C@H]1c1c[nH]c2ccccc12 (racemic)	1.15	4 - 5	–
3.92	c1ccc(N2O[C@H](c3ccncc3)C[C@@H]2c2c[nH]c3ccccc23)cc1 (racemic)	2.77	4 - 5	–
3.98	CCCCOC(=O)[C@@H]1C[C@H](c2c[nH]c3ccccc23)N(c2ccccc2)O1 (racemic)	2.06	–	–
7.77	CCOC(=O)[C@@H]1C[C@H](c2c[nH]c3ccccc23)N(c2ccccc2)O1 (racemic)	3.2	–	–
3	COC(=O)[C@H]1CON(c2ccccc2)[C@H]1c1c[nH]c2ccccc12 (racemic)	1.67	4 - 5	–
4.58	Cc1ccc([C@@H]2C[C@H](c3c[nH]c4ccccc34)N(c3ccccc3)O2)cc1 (racemic)	1.12	4 - 5	–
7.27	COC(=O)[C@@H]1C[C@H](c2c[nH]c3ccccc23)N(c2ccccc2)O1 (racemic)	4.08	–	–
3.98	CCOC(=O)[C@@H]1[C@@H](C)ON(c2ccccc2)[C@H]1c1c[nH]c2ccccc12 (racemic)	3.01	–	–
14.93	c1ccc([C@@H]2C[C@H](c3c[nH]c4ccccc34)N(c3ccccc3)O2)cc1 (racemic)	5.4	–	–
